The record followed here is ChEMBL document CHEMBL4376860, “Discovery of Novel Dual Poly(ADP-ribose)polymerase and Phosphoinositide 3-Kinase Inhibitors as a Promising Strategy for Cancer Therapy” (J Med Chem, 2020).

Each structure is given as a SMILES string. Active and inactive are the calls of the source. No cut-off for these calls is given here.

One data set deals with Jurkat. Kind of data set: Antiproliferative activity against human Jurkat cells measured after 7 days by Celltiter-glo assay. The class given is functional, cell-based. The note with it: 168 h. In short, it runs like this: (§1)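 Cells maintained in RPMI1640 with 10% FBS at 37 °C, 5% CO2. Seeded the day before dosing, grown 12 h, then exposed to graded compound concentrations for 7 days. CellTiter-Glo reagent added, 10 min at room temperature, luminescence read. Inhibition % = (1-(RLU compound - RLU blank)/(RLU DMSO - RLU blank))×100. IC50 from nonlinear regression, normalized dose-response fit.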
(In general: ATP-based viability assays read luminescence as a measure of living cells.)

Data set [1] relates to MDA-MB-468. Kind of data set: Induction of apoptosis in human MDA-MB-468 cells assessed as late apoptotic cells at 1 uM measured after 72 hrs in presence of PARP inhibitor olaparib by Annexin V-FITC/propidium iodide staining based flow cytometry (reference value: 0.78%). Format: functional. Background: In flow cytometry, cells or beads pass a laser one at a time.
Data set [2] deals with MDA-MB-468. Kind of data set: Induction of DNA damage in human MDA-MB-468 cells at 1 uM measured after 72 hrs by comet assay. Format: functional, cell-based. The gist of the method: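 MDA-MB-468 cells treated for 72 h, harvested and run in a neutral comet assay. Ethidium bromide staining after electrophoresis. About 200 cell images per group analysed with CASP. DNA damage scored as tail intensity (percentage DNA in tail) and olive tail moment. Mean ± SD of three independent experiments.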

In data set [3] the test system is MDA-MB-468. Kind of data set: Induction of apoptosis in human MDA-MB-468 cells assessed as viable cells at 1 uM measured after 72 hrs by Annexin V-FITC/propidium iodide staining based flow cytometry (reference value: 95.2%). The note with it: MDA-MB-468, 72 h, read-out: Activity. The class given is functional.
Data set [4] has as its system MDA-MB-468. Kind of data set: Induction of apoptosis in human MDA-MB-468 cells assessed as early apoptotic cells at 1 uM measured after 72 hrs by Annexin V-FITC/propidium iodide staining based flow cytometry (reference value: 3.88%). Format: functional.
Another data set deals with A549. Kind of data set: Antiproliferative activity against human A549 cells measured after 7 days by Celltiter-glo assay. The note with it: A549, 168 h. Format: functional, cell-based. In short, it runs like this: as §1
For data set [5], the system named is SW-620. Description: cells. The note with it: Homo sapiens, SW-620, 168 h, read-out: pIC50 (converted).
In data set [6] the test system is MDA-MB-468. Kind of data set: Induction of apoptosis in human MDA-MB-468 cells assessed as late apoptotic cells at 1 uM measured after 72 hrs by Annexin V-FITC/propidium iodide staining based flow cytometry (reference value: 0.78%). Format: functional.
Data set [7] concerns MDA-MB-468. Description: Induction of apoptosis in human MDA-MB-468 cells assessed as necrotic cells at 1 uM measured after 72 hrs by Annexin V-FITC/propidium iodide staining based flow cytometry (reference value: 0.13%). The class given is functional.
The subject of a further data set is A2780. Description: Antiproliferative activity against human A2780 cells measured after 7 days by Celltiter-glo assay. The class given is functional, cell-based. The note with it: A2780, 168 h. The gist of the method: as §1
For a further data set, the system named is HCT-116. Description: Antiproliferative activity against human HCT116 cells measured after 7 days by Celltiter-glo assay. The class given is functional, cell-based. The note with it: HCT-116, 168 h. In short, it runs like this: as §1
The next data set concerns CAKI-1. Kind of data set: Antiproliferative activity against human CAKI-1 cells measured after 7 days by Celltiter-glo assay. Format: functional, cell-based. The note with it: CAKI-1, 168 h. In short, it runs like this: as §1
Data set [8] has as its system HCC1937. Kind of data set: Antiproliferative activity against human HCC1937 cells measured after 7 days by Celltiter-glo assay. The class given is functional, cell-based. The note with it: HCC1937, 168 h. In short, it runs like this:
as §1

The test system of data set [9] is MDA-MB-231. Description: Antiproliferative activity against human MDA-MB-231 cells measured after 7 days by Celltiter-glo assay. The note with it: MDA-MB-231, 168 h. Format: functional, cell-based. The gist of the method: as §1
In data set [10] the test system is MDA-MB-468. Description: Antiproliferative activity against human MDA-MB-468 cells measured after 7 days by Celltiter-glo assay. Format: functional, cell-based. The note with it: MDA-MB-468, 168 h. In short, it runs like this: as §1
The test system of data set [11] is MDA-MB-468. Description: Inhibition of PI3K in human MDA-MB-468 cells assessed as reduction in RAD51 foci formation at 1 uM measured after 72 hrs by DAPI staining based immunofluorescence microscopic analysis. The class given is cell-based. In short, it runs like this: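 RAD51 foci in MDA-MB-468 cells on coverslips after 72 h drug exposure. Cells fixed (3% formaldehyde), permeabilized (0.1% Triton X-100), blocked in 10% FBS/PBS, incubated overnight at 4 °C with rabbit anti-RAD51 polyclonal, then secondary antibody plus DAPI. Foci and percent positive cells (>5 foci per cell) counted from about 200 cells. Mean ± SD of three independent experiments.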

Data set [12] is described as follows: Toxicity in BALB/c mouse xenografted with human MDA-MB-468 cells assessed as mortality at 50 mg/kg, ip administered every 2 days for 34 days in presence of PARP inhibitor olaparib. Format: organism-based. The note with it: in vivo. The gist of the method:
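Nude mice bearing subcutaneous right-flank MDA-MB-468 tumours (2 × 10^6 exponential-phase cells implanted). Randomised at about 100 mm³ tumour volume; 6 mice per group. Dosed ip every 2 days for 34 days. Vehicle controls received PBS with 5% DMSO. Body weight and tumour size recorded every 2 days; tumour volume calculated as ab²/2 from caliper diameters.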

In data set [13] the test system is MDA-MB-468. Description: Inhibition of PI3K in human MDA-MB-468 cells assessed as reduction in BRCA2 mRNA level at 1 uM by Trizol reagent-based RT-PCR analysis. Format: cell-based. In short, it runs like this: (§2)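 Total RNA from treated MDA-MB-468 cells extracted with TRIzol. BRCA1 or BRCA2 mRNA quantified by real-time PCR with GAPDH as internal control. Results given as fold change relative to the internal control. Mean ± SD of three independent experiments.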

Data set [14] relates to SW-620. Description: Antiproliferative activity against human SW620 cells measured after 7 days by Celltiter-glo assay. Format: functional, cell-based. The note with it: SW-620, 168 h. The gist of the method:
as §1

Data set [15] deals with MDA-MB-468. Description: Inhibition of PI3K in human MDA-MB-468 cells assessed as reduction in BRCA1 mRNA level at 1 uM by Trizol reagent-based RT-PCR analysis. Format: cell-based. In short, it runs like this:
as §2

Data set [16] deals with HCC1937. Kind of data set: cells. The note with it: Homo sapiens, HCC1937, 168 h, read-out: pIC50 (converted).
For another data set, the system named is Ramos. Description: Antiproliferative activity against human Ramos cells measured after 7 days by Celltiter-glo assay. The class given is functional, cell-based. The note with it: 168 h. The gist of the method: as §1
Another data set deals with BXPC-3. Kind of data set: Antiproliferative activity against human BxPC3 cells measured after 7 days by Celltiter-glo assay. Format: functional, cell-based. The note with it: BXPC-3, 168 h. In short, it runs like this:
as §1

For a further data set, the system named is DU-145. Kind of data set: Antiproliferative activity against human DU145 cells measured after 7 days by Celltiter-glo assay. The class given is functional, cell-based. The note with it: DU-145, 168 h. The gist of the method:
as §1

Data set [17] concerns the target Poly [ADP-ribose] polymerase 1 (Homo sapiens, UniProt P09874). Kind of data set: Inhibition of recombinant human PARP1 using histone as substrate after 1 hr in presence of biotinylated NAD+ by ELISA. (In general: ELISA stands for enzyme-linked immunosorbent assay.)
For data set [18], the system named is MDA-MB-231. Description: Potency index, ratio of BKM120 IC50 to test compound IC50 for antiproliferative activity against human MDA-MB-231 cells. The class given is functional.
Data set [19] has as its system MDA-MB-468. Kind of data set: Inhibition of PI3K in human MDA-MB-468 cells assessed as increase in gammaH2AX foci formation at 1 uM measured after 72 hrs by DAPI staining based immunofluorescence microscopic analysis. Format: cell-based. In short, it runs like this:
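MDA-MB-468 cells on coverslips given drugs for 72 h. Fixed in 3% formaldehyde, permeabilized with 0.1% Triton X-100, blocked in 10% FBS/PBS, then rabbit anti-γH2AX (Ser139) overnight at 4 °C. Secondary antibody and DAPI stain followed. About 200 cells scored for foci; a cell was positive with more than 5 foci. Three independent experiments.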

Another data set has as its system Mus musculus. Kind of data set: In vivo activation of ETS1 in BALB/c mouse xenografted with human MDA-MB-468 cells assessed as increase in ETS1 phosphorylation at Thr38 residue at 50 mg/kg, ip administered every 2 days for 34 days measured post-last dose by Western blot analysis. The class given is functional, organism-based.

Chain of Poly [ADP-ribose] polymerase 1 (P09874 whole entry): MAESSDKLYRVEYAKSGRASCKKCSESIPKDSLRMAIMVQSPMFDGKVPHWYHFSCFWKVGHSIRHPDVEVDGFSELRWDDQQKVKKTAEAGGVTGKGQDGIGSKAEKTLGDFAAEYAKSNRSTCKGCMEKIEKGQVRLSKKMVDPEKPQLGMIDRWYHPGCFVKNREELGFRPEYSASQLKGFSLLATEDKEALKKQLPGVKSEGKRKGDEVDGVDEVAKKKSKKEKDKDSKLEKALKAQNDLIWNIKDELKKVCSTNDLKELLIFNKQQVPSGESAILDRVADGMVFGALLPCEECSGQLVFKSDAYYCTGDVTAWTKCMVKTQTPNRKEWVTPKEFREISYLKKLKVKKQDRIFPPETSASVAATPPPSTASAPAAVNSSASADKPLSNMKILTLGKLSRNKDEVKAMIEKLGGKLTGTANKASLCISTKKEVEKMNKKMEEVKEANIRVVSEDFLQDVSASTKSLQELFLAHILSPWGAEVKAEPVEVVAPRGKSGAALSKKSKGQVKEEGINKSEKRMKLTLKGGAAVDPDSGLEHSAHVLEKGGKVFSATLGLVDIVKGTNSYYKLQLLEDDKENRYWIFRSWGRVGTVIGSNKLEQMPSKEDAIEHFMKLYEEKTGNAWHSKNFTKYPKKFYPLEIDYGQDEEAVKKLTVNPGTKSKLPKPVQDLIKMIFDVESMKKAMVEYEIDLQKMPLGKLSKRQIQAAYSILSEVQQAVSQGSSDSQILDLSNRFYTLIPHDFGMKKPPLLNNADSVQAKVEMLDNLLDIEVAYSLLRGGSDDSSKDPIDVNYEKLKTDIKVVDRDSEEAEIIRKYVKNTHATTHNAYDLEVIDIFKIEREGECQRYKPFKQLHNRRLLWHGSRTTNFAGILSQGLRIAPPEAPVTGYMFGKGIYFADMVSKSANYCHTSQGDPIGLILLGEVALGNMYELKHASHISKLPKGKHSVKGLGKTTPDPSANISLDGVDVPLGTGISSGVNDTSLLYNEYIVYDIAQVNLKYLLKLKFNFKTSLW

Take `Nc1cc(C(F)(F)F)c(-c2cc(N3CCOCC3)nc(N3CCOCC3)n2)cn1` [BUPARLISIB]: the IC50 is 1410 nM in the data set on Jurkat; 1700 nM in the data set with A549; 3240 nM in the data set on SW-620 [5]; 417 nM with A2780; 3630 nM in the data set with HCT-116; 2750 nM in the data set on CAKI-1. The IC50 in the data set on HCC1937 [8] was 6310 nM; in the data set with MDA-MB-231 [9], 6030 nM; with MDA-MB-468 [10] it was 3980 nM; in the data set on SW-620 [14], 5130 nM; in the data set with HCC1937 [16], 1700 nM; in the data set on Ramos it was 3630 nM. In addition, the IC50 in the data set on BXPC-3 was 4070 nM; with DU-145, 3800 nM. Further, the Activity in the data set on MDA-MB-468 [1] is 7.84%; in the data set with MDA-MB-468 [4] it was 6.13%; in the data set with MDA-MB-468 [6], 1.82%; with MDA-MB-468 [7], 0.16%; in [12] it was “Non-Toxic”. Also, the result in the data set with MDA-MB-468 [2] was Active. The viability at 1 µM with MDA-MB-468 [3] is 91.9%. Also, the inhibition result in the data set on MDA-MB-468 [11], in the data set with MDA-MB-468 [13] and with MDA-MB-468 [15] was “Active” each time.
For `Nc1cc(C(F)(F)F)c(-c2nc3c(c(N4CCOCC4)n2)CCN(C(=O)c2cc(Cc4n[nH]c(=O)c5ccccc45)ccc2F)C3)cn1`, the IC50 in [17] is 6.03 nM; in the data set with Jurkat it was 933 nM; with A549, 537 nM; in the data set with A2780, 398 nM; in the data set on HCT-116, 871 nM; in the data set with CAKI-1 it was 955 nM. The IC50 with HCC1937 [8] was 1050 nM; in the data set with MDA-MB-231 [9], 1000 nM; in the data set on MDA-MB-468 [10], 977 nM; in the data set on SW-620 [14] it was 2820 nM; with Ramos, 1070 nM; in the data set with BXPC-3 it was 1070 nM. The same molecule gave an IC50 in the data set with DU-145 of 891 nM. Moreover, the outcome with MDA-MB-468 [2] and in the data set with Mus musculus was Active. The viability at 1 µM with MDA-MB-468 [3] is 55.7%. In addition, the Activity in the data set on MDA-MB-468 [4] came to 21.9%; in the data set with MDA-MB-468 [6], 21%; in the data set with MDA-MB-468 [7], 1.44%. The inhibition entry in the data set with MDA-MB-468 [11], in the data set with MDA-MB-468 [13], with MDA-MB-468 [15] and with MDA-MB-468 [19] was “Active” each time. The “Ratio IC50” value in the data set on MDA-MB-231 [18] was “>=4”.
